From ChEMBL document CHEMBL5537199, “Discovery and SAR Study of Boronic Acid-Based Selective PDE3B Inhibitors from a Novel DNA-Encoded Library” (J Med Chem, 2024)
pIC50: −log10 of the molar value. The source made the active and inactive calls. No cut-off for these calls is given here.

What was measured:
[1] = target: T1, cGMP-inhibited 3',5'-cyclic phosphodiesterase 3B (Homo sapiens, UniProt Q13370); experiment: Inhibition of PDE3B (unknown origin) expression in adipocytes assessed as reduction in lipid hydrolysis at 10 uM; type: cell-based
Target sequence in this assay (Q13370 whole entry, looked up, the tested form may be a part): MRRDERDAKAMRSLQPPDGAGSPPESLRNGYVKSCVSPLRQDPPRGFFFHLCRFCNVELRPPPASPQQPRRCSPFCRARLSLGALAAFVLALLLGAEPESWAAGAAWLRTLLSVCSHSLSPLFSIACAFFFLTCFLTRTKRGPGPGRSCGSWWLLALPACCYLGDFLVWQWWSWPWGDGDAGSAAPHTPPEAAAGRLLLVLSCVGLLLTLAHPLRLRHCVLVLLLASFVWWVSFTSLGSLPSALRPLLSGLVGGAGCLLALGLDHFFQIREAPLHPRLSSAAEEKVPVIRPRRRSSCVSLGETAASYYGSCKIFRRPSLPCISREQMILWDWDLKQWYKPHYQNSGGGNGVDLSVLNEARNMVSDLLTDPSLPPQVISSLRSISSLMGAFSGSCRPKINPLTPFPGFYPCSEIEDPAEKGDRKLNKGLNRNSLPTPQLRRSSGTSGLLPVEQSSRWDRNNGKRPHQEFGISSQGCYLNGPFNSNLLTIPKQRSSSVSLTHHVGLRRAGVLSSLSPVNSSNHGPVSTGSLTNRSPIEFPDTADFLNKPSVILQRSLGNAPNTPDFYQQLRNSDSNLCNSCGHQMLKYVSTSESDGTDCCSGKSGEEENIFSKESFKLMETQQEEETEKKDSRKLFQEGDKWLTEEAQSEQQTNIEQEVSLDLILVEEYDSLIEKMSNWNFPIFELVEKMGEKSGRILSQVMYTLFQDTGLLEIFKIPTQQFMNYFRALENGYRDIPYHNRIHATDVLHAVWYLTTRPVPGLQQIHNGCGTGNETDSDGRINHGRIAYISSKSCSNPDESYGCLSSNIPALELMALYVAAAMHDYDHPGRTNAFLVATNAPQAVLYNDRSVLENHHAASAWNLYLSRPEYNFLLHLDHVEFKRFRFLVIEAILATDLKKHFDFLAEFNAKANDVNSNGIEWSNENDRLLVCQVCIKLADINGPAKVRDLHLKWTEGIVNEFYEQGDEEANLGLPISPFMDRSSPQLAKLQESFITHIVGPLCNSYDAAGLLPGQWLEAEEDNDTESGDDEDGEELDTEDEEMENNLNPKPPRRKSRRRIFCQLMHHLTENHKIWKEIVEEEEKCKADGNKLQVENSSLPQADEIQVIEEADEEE

[2] = Selectivity ratio of inhibition for PDE3A (M1 to Q1141 residues) (unknown origin) by IMAP assay to inhibition for PDE3B (M1 to E1112 residues) (unknown origin) by IMAP assay
[3] = target: cGMP-inhibited 3',5'-cyclic phosphodiesterase 3A (Homo sapiens, UniProt Q14432); experiment: Inhibition of PDE3A (M1 to Q1141 residues) (unknown origin) using FAM-cAMP as substrate incubated for 45 mins by TR-FRET IMAP assay
Chain of cGMP-inhibited 3',5'-cyclic phosphodiesterase 3A (Q14432 whole entry, the tested form may be a part): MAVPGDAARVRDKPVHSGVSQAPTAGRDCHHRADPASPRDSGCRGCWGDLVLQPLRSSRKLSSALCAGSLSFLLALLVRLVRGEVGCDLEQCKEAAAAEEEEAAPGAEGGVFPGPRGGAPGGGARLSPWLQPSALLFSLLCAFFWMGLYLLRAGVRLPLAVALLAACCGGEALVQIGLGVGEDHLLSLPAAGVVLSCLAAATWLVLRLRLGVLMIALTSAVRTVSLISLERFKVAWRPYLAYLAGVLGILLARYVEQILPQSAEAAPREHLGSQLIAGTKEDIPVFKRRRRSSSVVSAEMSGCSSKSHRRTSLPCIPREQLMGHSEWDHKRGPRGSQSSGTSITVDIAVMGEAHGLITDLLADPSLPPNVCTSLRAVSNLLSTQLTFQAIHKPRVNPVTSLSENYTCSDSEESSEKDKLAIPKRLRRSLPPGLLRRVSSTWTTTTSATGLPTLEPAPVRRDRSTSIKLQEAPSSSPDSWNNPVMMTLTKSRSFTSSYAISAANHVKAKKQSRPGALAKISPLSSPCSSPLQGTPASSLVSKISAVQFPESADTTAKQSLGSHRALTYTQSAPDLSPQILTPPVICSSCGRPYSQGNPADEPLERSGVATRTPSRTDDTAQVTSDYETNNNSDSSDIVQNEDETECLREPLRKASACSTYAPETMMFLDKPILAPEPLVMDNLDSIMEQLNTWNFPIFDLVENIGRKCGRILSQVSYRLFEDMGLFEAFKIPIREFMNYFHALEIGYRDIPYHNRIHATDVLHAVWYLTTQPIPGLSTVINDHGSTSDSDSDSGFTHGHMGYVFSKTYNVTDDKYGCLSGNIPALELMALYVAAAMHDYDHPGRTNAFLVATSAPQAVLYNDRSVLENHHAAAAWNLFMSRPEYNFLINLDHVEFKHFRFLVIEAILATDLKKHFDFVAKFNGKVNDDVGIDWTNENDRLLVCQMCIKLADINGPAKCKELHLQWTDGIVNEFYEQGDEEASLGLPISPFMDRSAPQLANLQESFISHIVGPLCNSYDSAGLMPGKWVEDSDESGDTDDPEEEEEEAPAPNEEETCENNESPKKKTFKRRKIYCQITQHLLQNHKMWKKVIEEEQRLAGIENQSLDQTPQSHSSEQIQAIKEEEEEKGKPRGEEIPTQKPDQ
How it was run: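 Full-length PDE3A at 1.6 nM with 50 nM FAM-cAMP, 45 min reaction. Buffer 50 mM Tris-HCl pH 7.5, 8.3 mM MgCl2, 1.7 mM EGTA, 0.05% BSA. Compounds run as a concentration curve with a top final concentration of 100 μM. DMSO and 10 μM trequinsin served as controls. TR-FRET read at Ex 337 nm, Em 520/490 nm.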

[4] = Selectivity ratio of inhibition for PDE3A (M1 to Q1141 residues) (unknown origin) by RF-MS assay to inhibition for PDE3B (M1 to E1112 residues) (unknown origin) by RF-MS assay
[5] = target: T1, cGMP-inhibited 3',5'-cyclic phosphodiesterase 3B; experiment: Inhibition of full-length PDE3B (M1 to E1112 residues) (unknown origin) using FAM-cAMP as substrate incubated for 120 mins by TR-FRET IMAP assay
How it was run: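 Buffer 50 mM Tris-HCl pH 7.5, 8.3 mM MgCl2, 1.7 mM EGTA, 0.05% BSA. Compounds run as a concentration curve with a top final concentration of 100 μM. DMSO and 10 μM trequinsin served as controls. Terbium TR-FRET ratio read at 520:490 nm.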
Target sequence in this assay (Q13370 whole entry, the tested form may be a part): as the sequence (Q13370 whole entry, looked up, the tested form may be a part) above

SMILES	inhibition [1]	Selectivity ratio [2]	pIC50 [3]	Selectivity ratio [4]	pIC50 [5]
CC1CC(=O)NN=C1c1ccc(NC2=C(Cc3cccc(-c4ccccc4)c3)C(=O)CCC2)cc1 (stereo unspecified)	Active				
COCC(C)NC(=O)c1cc(NC(=O)c2cc(OC)c3ccc(OC)cc3n2)cc(B(O)O)c1 (stereo unspecified)	Active	> 300	< 4.00	46	6.50
COc1ccc2c(OC)cc(C(=O)Nc3cc(B(O)O)cc(C(=O)NCC(C)C)c3)nc2c1		14	4.60	56	5.80
COc1ccc2c(OC)cc(C(=O)Nc3cc(B(O)O)cc(C(N)=O)c3)nc2c1		> 51	< 4.00	45	5.70
COc1ccc2c(OC)cc(C(=O)Nc3cc(B(O)O)cc(C(=O)N(C)C)c3)nc2c1		23	4.30	63	5.70
CNC(=O)[C@H](NC(=O)c1cc(NC(=O)c2cc(OC)ccn2)cc(B(O)O)c1)C1CCCCC1		1	4.30	1.6	4.30
COc1ccc2c(OC)cc(C(=O)Nc3cc(B(O)O)cc(C(=O)O)c3)nc2c1		3	5.10	5	5.60
CNC(=O)[C@@H](C)NC(=O)c1cc(NC(=O)c2cc(OC)c3ccc(OC)cc3n2)cc(B(O)O)c1		24	4.60	26	6.00
COc1ccc2c(OC)cc(C(=O)Nc3cc(B(O)O)cc(C(=O)N4Cc5ccncc5C4)c3)nc2c1		43	4.90	97	6.50
CNC(=O)[C@H](NC(=O)c1cc(NC(=O)c2cc(Cl)cc3c2OCC(=O)N3)cc(B(O)O)c1)C1CCCCC1		3.3	5.20	7	5.80
CNC(=O)[C@@H](NC(=O)c1cc(NC(=O)c2ccc3ccc(OC)cc3c2)cc(B(O)O)c1)C1CCCCC1		1	4.90	1.9	5.00
CNC(=O)[C@@H](NC(=O)c1cc(NC(=O)c2cc(C)c3c(=O)[nH]c(=O)[nH]c3n2)cc(B(O)O)c1)C1CCCCC1		0.8	4.80	1.2	4.70
COc1ccc2c(OC)cc(C(=O)Nc3cc(B(O)O)cc(C(=O)NC(C)C)c3)nc2c1		15	4.80	42	6.00
COC(=O)c1cc(NC(=O)c2cc(OC)c3ccc(OC)cc3n2)cc(B(O)O)c1		> 52	< 4.00	> 177	5.70
CCNC(=O)N1CCCCC(NC(=O)c2cc(O)cc(NC(=O)c3cc(C)cc(C)c3OC)c2)C1 (stereo unspecified)		0.8	4.50	1	4.40
COC[C@H](NC(=O)c1cc(NC(=O)c2cc(OC)c3ccc(OC)cc3n2)cc(B(O)O)c1)C(C)C		> 190	< 4.00	50	6.30
CNC(=O)c1cc(NC(=O)c2cc(OC)c3ccc(OC)cc3n2)cc(B(O)O)c1		> 44	< 4.00	> 107	5.70

Continued by rising pIC50 [3], values first:

inhibition [1]	Selectivity ratio [2]	pIC50 [3]	Selectivity ratio [4]	pIC50 [5]	SMILES
	15	5.30	30	6.50	COc1ccc2c(OC)cc(C(=O)Nc3cc(B(O)O)cc(C(=O)N[C@H](C(N)=O)C(C)C)c3)nc2c1
	17	5.50	75	6.70	COc1ccc2c(OC)cc(C(=O)Nc3cc(B(O)O)cc(C(=O)N4CC(OC5CC5)C4)c3)nc2c1
	1	5.50	2	5.50	CNC(=O)[C@@H](NC(=O)c1cc(NC(=O)c2cc3ccccc3cn2)cc(B(O)O)c1)C1CCCCC1
	0.3	5.80	0.4	5.30	CNC(=O)[C@@H](NC(=O)c1cc(NC(=O)c2ccc3ccccc3c2)cc(B(O)O)c1)C1CCCCC1
	1.2	5.90	1	6.00	CNC(=O)[C@@H](NC(=O)c1cc(NC(=O)c2ccc3cc(OC)ccc3n2)cc(B(O)O)c1)C1CCCCC1
	12	6.00	26	7.10	CNC(=O)[C@@H](NC(=O)c1cc(NC(=O)c2cc(OC)c3ccc(OC)cc3n2)cc(B(O)O)c1)C1CCCCC1
	0.8	6.10	0.9	6.00	CNC(=O)[C@@H](NC(=O)c1cc(NC(=O)c2cc(OC)c3cc(OC)ccc3n2)cc(B(O)O)c1)C1CCCCC1
	0.5	6.80	0.7	6.50	CNC(=O)[C@@H](NC(=O)c1cc(NC(=O)c2ccc3ccncc3n2)cc(B(O)O)c1)C1CCCCC1
	0.7	6.90	0.6	6.70	CNC(=O)[C@@H](NC(=O)c1cc(NC(=O)c2ccc3ncccc3n2)cc(B(O)O)c1)C1CCCCC1
	0.5	7.70	0.5	7.30	CNC(=O)[C@@H](NC(=O)c1cc(NC(=O)c2ccc3ccccc3n2)cc(B(O)O)c1)C1CCCCC1
Active	0.7	8.30	1.1	8.10	CNC(=O)[C@@H](NC(=O)c1cc(NC(=O)c2cc(C)c3ccccc3n2)cc(B(O)O)c1)C1CCCCC1
